Values after ≈ are worked out from the molar mass of the structure shown.
What was measured:
[1] = test system: Lytechinus variegatus; test: Antimitotic activity against Lytechinus variegatus at primary cleavage stage of egg development; type: functional, tissue-based
Method in brief: (§1)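 Eggs were fertilized with diluted sperm in filtered seawater, and fertilization was confirmed by elevation of the vitellin membrane. Compounds were added 5 min after fertilization over a 0.1–100 range. Incubation was at room temperature. Aliquots were fixed in equal-volume 10% formaldehyde at first cleavage, third cleavage and blastula. 100 eggs were scored per concentration for % normal development. IC50 and 95% CI came from nonlinear regression of 3 independent experiments.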

[2] = test system: Lytechinus variegatus; test: Antimitotic activity against Lytechinus variegatus at tertiary cleavage stage of egg development; type: functional, tissue-based; method in brief: as §1
[3] = test system: Lytechinus variegatus; test: Antimitotic activity against Lytechinus variegatus at blastulae stage of egg development; type: functional, tissue-based; conditions: Blastula stage; method in brief: as §1
[4] = test system: MDA-MB-435; test: Cytotoxicity against human MDA-MB-435 cells by MTT assay; type: functional, cell-based
Method in brief: (§2)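 Cell lines were from NCI. Viability was read by MTT reduction to formazan. IC50 and 95% confidence interval came from nonlinear regression of three independent experiments.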

[5] = test system: HL-60; test: Cytotoxicity against human HL60 cells by MTT assay; type: functional, cell-based; method in brief: as §2
[6] = test system: HCT-8 (human); test: Cytotoxicity against human HCT-8 cells by MTT assay

Row | Structure (SMILES) | IC50 [1] [µg/mL] | IC50 [2] [µg/mL] | IC50 [3] [µg/mL] | IC50 [4] [µg/mL] | IC50 [5] [µg/mL] | IC50 [6] [µg/mL]
1 | CC(C)=CCc1c(O)ccc2c1OCC1c3cc4c(cc3OC21)OCO4 (stereo unspecified) | 15.2 (≈ 43.1 µM) | 4.8 (≈ 13.6 µM) | 3.3 (≈ 9.36 µM) | 4.9 (≈ 13.9 µM) | 3.1 (≈ 8.8 µM) | 8.5 (≈ 24.1 µM)
2 | CC(CO)CCc1cc2c(cc1O)OCC1c3cc4c(cc3OC21)OCO4 (stereo unspecified) | 5.18 (≈ 14 µM) | 2.1 (≈ 5.67 µM) | 1.7 (≈ 4.59 µM) | 16.9 (≈ 45.6 µM) | > 25 | 10.8 (≈ 29.2 µM)
3 | CC1(C)C=Cc2c(ccc3c2OCC2c4cc5c(cc4OC32)OCO5)O1 (stereo unspecified) [LEIOCARPIN] | 1.1 (≈ 3.14 µM) | 0.4 (≈ 1.14 µM) | 0.2 (≈ 0.571 µM) | 13.7 (≈ 39.1 µM) | 5.5 (≈ 15.7 µM) | 6.9 (≈ 19.7 µM)
4 | Oc1ccc2c(c1)OC[C@H]1c3cc4c(cc3O[C@@H]21)OCO4 [MAACKIAIN] | 6.5 (≈ 22.9 µM) | 4.3 (≈ 15.1 µM) | 4.6 (≈ 16.2 µM) | 11.5 (≈ 40.5 µM) | 17.9 (≈ 63 µM) | > 25

The next lines start with results.

Row | IC50 [1] [µg/mL] | IC50 [2] [µg/mL] | IC50 [3] [µg/mL] | Structure (SMILES) | IC50 [4] [µg/mL] | IC50 [5] [µg/mL] | IC50 [6] [µg/mL]
5 | 1.5 (≈ 4.07 µM) | 0.52 (≈ 1.41 µM) | 0.43 (≈ 1.17 µM) | C/C(=C\Cc1c(O)ccc2c1OCC1c3cc4c(cc3OC21)OCO4)CO (stereo unspecified) | > 25 | 16.2 (≈ 44 µM) | 8.8 (≈ 23.9 µM)
6 | 6.28 (≈ 11.6 µM) | 0.34 (≈ 0.626 µM) | 0.54 (≈ 0.994 µM) | COc1cccc2c1C(=O)c1c(O)c3c(c(O)c1C2=O)C[C@@](O)(C(=O)CO)C[C@@H]3O[C@H]1C[C@H](N)[C@H](O)[C@H](C)O1 [DOXORUBICIN] | […] | 0.02 (≈ 0.0368 µM) | 0.01 (≈ 0.0184 µM)
